# Source: PubChem (several laboratories)
# Shown are actives, neighbours in structure and some others; about 2.2% of the full set was active somewhere.
# CSN deneddyl inh – CSN deneddylation inhibition | Q92905 | Purified CSN, SCF-Nedd8-OG deneddylation, fluorescence polarization | inhibition, % at 12.5 µM | 360,000 tested, 0.38% active;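 active = pattern-corrected inhibition above about 35%, with an unprinted fluorescence ratio check between 0.5 and 1.5, limit read from the data, passing the limit was not always enough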;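 also: 0% = enzyme with substrate and 100% = substrate without enzyme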
# Target sequence (Q92905 whole entry, looked up, one chain of several): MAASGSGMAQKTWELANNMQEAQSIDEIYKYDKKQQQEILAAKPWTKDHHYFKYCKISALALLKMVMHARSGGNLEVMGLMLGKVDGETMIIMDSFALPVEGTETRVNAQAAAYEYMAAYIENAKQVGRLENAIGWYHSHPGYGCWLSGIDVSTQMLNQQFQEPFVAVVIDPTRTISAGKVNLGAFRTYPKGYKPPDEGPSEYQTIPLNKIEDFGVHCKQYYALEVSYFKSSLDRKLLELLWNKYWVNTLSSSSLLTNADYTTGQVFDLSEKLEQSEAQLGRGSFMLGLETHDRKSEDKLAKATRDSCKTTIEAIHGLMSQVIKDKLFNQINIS
#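 Detection – fluorescence polarization · System – HEK293T-derived human Csn5 enzyme · Controls – substrate-only high control, full reaction low control · Timing – 90 min, room temperature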
# HNF4A DNA FP – change in binding of human HNF4 alpha to DNA | P41235 | AID 1224865 | activity change, % at 10 µM | HNF4a-FITC DNA binding, fluorescence polarization, 1 h | 360,000 tested, 0.3% active; in the data active = activity change above about 30%, passing the limit was not always enough
# Exocytosis inh – blocks lytic granule exocytosis; TALL-104 LAMP-1 surface exposure, flow cytometry; cells stimulated with thapsigargin and PMA; inhibition, % at 10 µM; 360,000 tested, 0.66% active; AID 651702;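 active = inhibition above about 55%, limit read from the data; inconclusive = no clear call, values can overlap the other calls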
# Myeloid diff MLP – myeloid differentiation induction | ER-HoxA9 myeloid progenitors, lysozyme-GFP differentiation, flow cytometry | calls only at 10 µM | 360,000 tested, 1% active;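 active = normalized GFP-positive differentiation at or above the plate's own cutoff, the solvent-only control mean plus 3 SD; inconclusive = no clear call, values can overlap the other calls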;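 also: cells exposed to compound for four days before flow analysis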
# Numbers without * were called inactive; i = inactive; ? = inconclusive; . = not tested or not shown; + = active, no number.
SMILES,CSN deneddyl inh,HNF4A DNA FP,Exocytosis inh,Myeloid diff MLP
CCOC(=O)c1c(C)[nH]c(C(=O)/C(C#N)=C/c2ccc(OC)c(OC)c2)c1C,1.7,2.9,0.4,+
COc1ccccc1CCc1nnc(N)s1,-0.5,5.5,2.1,i
c1ccc(-c2noc(-c3cccnc3)n2)nc1,1.9,-2.2,14.5,+
C=CCn1c(C)nnc1SCC(=O)N1c2ccccc2NC(=O)C1(C)C,7.5,-2.2,-4.8,i
CCN(CC)CCNC(=O)c1cn(-c2ccccc2)nc1-c1cccs1,-2.6,5.1,2.0,i
COc1cc(C=C2C(=O)C=CC2=O)ccc1O,30.2,-9.9,82.6*,?
CCCCCN1C(=O)/C(=C/c2c(N3CCc4ccccc4C3)nc3ccccn3c2=O)SC1=S,64.0,97.6,-7.8,+
Cc1ccc2cc(/C=C/C(=O)c3ccco3)c(Cl)nc2c1,22.5,6.8,94.9*,i
O=C(NCCSc1ncc(-c2ccc(F)cc2)[nH]1)c1ccc2c(c1)OCO2,0.5,-2.1,25.5,i
Cc1cccc(CS(=O)(=O)c2ncc(Cl)c(C(=O)NCc3ccc4c(c3)OCO4)n2)c1,1.2,5.3,63.5*,i
COc1ccc(CNC(=O)Cc2c(C(=O)O)[nH]c3ccccc23)c(OC)c1,1.8,2.0,9.8,+
CC(=O)OCCNc1cc(Sc2nc3ccccc3[nH]2)c2nonc2c1[N+](=O)[O-],0.5,4.2,11.1,+
Cc1cn([C@H]2C[C@H](N=[N+]=[N-])[C@@H](CO)O2)c(=O)[nH]c1=O,-6.8,2.6,-2.1,+
O=C(O)CSc1cc(C(=O)c2ccccc2O)cn2c(=O)c3c(-c4ccccc4)csc3nc12,9.6,4.2,9.5,i
CC1=C(C(=O)N(C(C)C)C(C)C)CC(CC(=O)NCCCCc2ccccc2)C(=O)N1Cc1ccc(C(C)(C)C)cc1 (centres undefined),-5.6,1.6,-5.4,+
O=C(c1cc(-c2cccc(Cl)c2)on1)N1CCc2ccccc2C1,5.1,2.2,-3.0,+
Cn1nc(-c2ccc(Cl)cc2)c2cc(C(=O)NC3CC3)sc21,-0.4,-4.4,10.6,i
Cc1ccc(S(=O)(=O)N(CCC(=O)N2CCOCC2)c2ccccc2)cc1,-0.9,-2.6,-4.1,i
CCCn1cc(S(=O)(=O)c2ccc(F)cc2)c(=O)c2cc(OCC)ccc21,-1.3,2.9,3.6,+
COc1ccc(C(=O)Nc2c(O)ccc3ccccc23)cc1,0.0,6.1,7.3,i
C=CS(=O)(=O)c1ccc(Oc2ccc(S(=O)(=O)C=C)cc2)cc1,14.6,-2.9,88.8*,i
COc1ccc(C(=O)NC(C)c2ccccc2)cc1Br (centres undefined),1.1,0.3,0.0,+
N=c1c(C(=O)NCc2ccco2)cc2c(=O)n3ccccc3nc2n1Cc1ccc(Cl)cc1,0.9,0.3,63.5*,i
O=c1[nH]c2ccc(N=Cc3c(O)ccc4cc(Br)ccc34)cc2[nH]1,42.4*,16.6,-2.4,i
COc1cc(OC)c(C(=O)/C=C/c2ccc(OCc3ccccc3)c(OC)c2)c(OC)c1,2.8,-1.8,6.1,i
SMILES,CSN deneddyl inh,HNF4A DNA FP,Exocytosis inh,Myeloid diff MLP
C=CC[C@@H](CC(=O)NCCO)C(=O)N[C@H](C)COC(=O)[C@@H](CC=C)Cc1ccc(F)cc1,-1.2,-6.3,-6.8,i
Cc1cccc(NC(=S)Nc2cccc3ccccc23)c1,21.2,3.5,15.9,i
Cc1ccc(/C=C2/C(=O)N=C(N)N2C)s1,-9.7,-2.4,1.6,+
Cc1ccc(CNC(=O)c2cccc3c2C(=O)c2ccc(N4CCCCC4)cc2S3(=O)=O)cc1,31.3,37.7*,-2.3,i
COc1ccc(N(C)S(=O)(=O)c2ccc(C)cc2)c([N+](=O)[O-])c1,-10.8,1.0,5.0,i
CCc1ccc(C2=NN(C(=O)CCC(=O)O)C(c3cccs3)C2)cc1 (centres undefined),1.1,-1.5,0.0,i
COc1ccccc1NS(=O)(=O)c1ccc(C(=O)NCCCN2CCOCC2)cc1,1.5,1.5,-2.0,i
Cc1cc(C)c(CN2CCN(C(=O)Cn3cnc4c(NCc5ccccc5)ncnc43)CC2)c(C)c1,-1.6,0.3,8.6,i
O=C(c1ccccc1)c1nc2ccccc2n(CCCn2c(=O)c(C(=O)c3ccccc3)nc3ccccc32)c1=O,-4.9,3.6,-5.8,+
COc1ccc(C(=S)N2CCOCC2)cc1OC(=O)c1ccccc1,3.4,0.3,-6.2,i
NC(=O)CC(NC(=O)c1ccccc1)c1ccc(NCCc2ccc(F)cc2)c([N+](=O)[O-])c1 (centres undefined),0.0,8.0,-2.6,i
COc1ccccc1Cc1c(-c2ccc(F)cc2)nc2ccc(Cl)cn12,8.5,8.6,1.6,i
COc1cccc(NC(=O)CN(C)C(=O)c2ccc(S(=O)(=O)Nc3ccccc3F)cc2)c1,0.4,2.9,-3.3,i
CC1(C)Cc2cccc(OCC(=O)Nc3ccccc3C(F)(F)F)c2O1,3.7,40.5*,-6.2,i
CC(CC(=O)NCCc1ccc(F)cc1)c1ccccc1 (centres undefined),1.7,-0.5,-7.0,i
CC(=O)Nc1cc(-c2ccc(C(=O)N3CCOCC3)cc2)cn2c(-c3cccc(C(F)(F)F)c3)cnc12,2.1,0.4,-7.3,i
COc1ccc(CC(=O)OCC(=O)N(C)C2CCS(=O)(=O)C2)cc1OC (centres undefined),-3.6,-1.4,1.3,i
O=S(=O)(Nc1ccc(N=Nc2ccc(O)c3ccccc23)cc1)c1ccccc1,5.0,7.4,9.1,i
Cc1[nH]c2c(Cl)cccc2c(=O)c1CN1CCCC1,1.9,2.3,-0.2,i
COc1ccc2cc1Oc1ccc(cc1)C[C@H]1c3c(cc(OC)c4c3Oc3c(ccc5c3[C@H](C2)N(C)CC5)O4)CCN1C,-0.1,76.4*,9.1,?
Cc1cc(NC(=O)COc2ccc(C(C)(C)C)cc2)no1,0.4,2.0,6.7,i
COc1cccc(-c2nn(-c3ccccc3)cc2CNC(C)Cn2cncn2)c1 (centres undefined),37.5*,1.2,-4.2,i
Cc1cc(C)n2nc(SCCOc3ccc(F)cc3)nc2n1,1.2,0.0,3.3,+
CCOC(=O)C1CCCN(Cc2ccc(OCc3ccccc3)cc2)C1 (centres undefined),1.0,1.5,47.0,i
COc1cc(/C=C/C(=O)CC(=O)/C=C/c2ccc(O)c(OC)c2)ccc1O,110.8,111.7,83.8*,i
CCN1C(=O)/C(=C/N2CCc3ccccc3C2)SC1=S,1.0,-1.3,7.0,i
Cc1noc(C)c1CSCC(=O)Nc1ccc(S(=O)(=O)C(F)F)cc1,2.7,1.7,-5.6,i
CCOC(=O)C1C(=O)NC(SCC(N)=O)=C(C#N)C1c1ccccc1OCC (centres undefined),43.0*,98.7*,-4.4,i
O=C(COc1ccccc1)N[C@@H]1c2ccccc2CC[C@@H]1O,56.6*,-0.8,9.5,i
